Laboratory results taken from ChEMBL document CHEMBL3108674, “6-Alkoxy-5-aryl-3-pyridinecarboxamides, a new series of bioavailable cannabinoid receptor type 1 (CB1) antagonists including peripherally selective compounds” (J Med Chem, 2013).
pEC50, pIC50, pKi: −log10 of the molar value. Active and inactive are the calls of the source. The calls are words filed in the database; no cut-off is given here.

Legend:
Liver microsome = experiment: Clearance in rat liver microsomes at 2 uM by LC-MS/MS analysis; format: ADME
Method in brief: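 Rat liver microsomes at 0.5 mg/mL were incubated with 2 μM compound (final) and an NADPH-regenerating system. Aliquots were taken at 1, 3, 6, 9, 15, 25, 35 and 45 min and quenched in acetonitrile containing internal standard. Depletion was measured by LC-MS/MS. Clmic = −slope × 1000 / protein concentration (mg/mL), not corrected for microsomal protein binding.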

Cannabinoid receptor 2 = Cannabinoid receptor 2 (Homo sapiens, UniProt P34972); experiment: Displacement of [3H]CP55940 from human CB2 receptor expressed in CHOK1 cells after 1 hr by liquid scintillation counting analysis; format: cell-based, CHO-K1
Method in brief: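 Membranes from butyrate-treated (5 mM, 24 h) CHO-K1 cells stably expressing human CB2, incubated with 0.3 nM [3H]CP55940 and increasing ligand concentrations, 60 min, 30 °C, pH 7.4 Tris buffer with 0.1% fatty acid-free BSA and 1% DMSO; nonspecific binding with 10 μM CP55940; filtration, scintillation counting; tested in triplicate.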

Cannabinoid receptor 1 [1] = target: T1, Cannabinoid receptor 1 (Homo sapiens, UniProt P21554); experiment: Displacement of [3H]CP55940 from human CB1 receptor expressed in CHOK1 cells after 1 hr by liquid scintillation counting analysis; format: cell-based, CHO-K1
Rattus norvegicus [2] = experiment: Reduction of leptin level in high fat diet-fed Sprague-Dawley rat plasma at 30 mg/kg, po qd after 24 days by ELISA; format: functional, organism-based; set-up: dose 30 mg/kg
Method in brief: (§1)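 Diet-induced obese Sprague-Dawley rats (high responders), single-housed, groups of n = 9 matched for body weight and MRS body fat; drug given as food admix for 24 days alongside pair-fed groups; body weight and food intake measured daily; body fat by MRS; plasma leptin by ELISA; mean ± SEM, ANOVA with Dunnett's test versus vehicle.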

Rattus norvegicus [3] = experiment: Reduction in body fat content in high fat diet-fed Sprague-Dawley rat at 30 mg/kg, po qd after 24 days; format: functional, organism-based; set-up: dose 30 mg/kg; method in brief: as §1
Rattus norvegicus [4] = species on record: Rattus norvegicus; experiment: Reduction in body weight gain in high fat diet-fed Sprague-Dawley rat at […]; format: functional, organism-based
[5] = Ratio of drug level in Sprague-Dawley rat brain to plasma at 30 mg/kg, po qd after 10 days by LC-MS/MS analysis; format: ADME, organism-based; set-up: dose 30 mg/kg, route oral; conditions: brain and plasma, read-out: BPR
[6] = Drug uptake in Sprague-Dawley rat brain at 30 mg/kg, po qd after 10 days by LC-MS/MS analysis; format: ADME, organism-based; set-up: dose 30 mg/kg, route oral; conditions: read-out: Drug uptake
[7] = Cmax in Sprague-Dawley rat plasma at 30 mg/kg, po qd after 10 days by LC-MS/MS analysis; format: ADME, organism-based; set-up: dose 30 mg/kg, route oral
Method in brief: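 Male Sprague-Dawley rats (n = 3 per compound) given 30 mg/kg/day as feed admix for 10 days; jugular vein catheter implanted 4 days before sampling; on day 10 switched to drug-free high fat chow, then serial K3EDTA blood samples over 24 h; plasma drug levels by LC-MS.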

Substance-K receptor = target: T2, Substance-K receptor (Homo sapiens, UniProt P21452); experiment: Antagonist activity at human NK2 receptor
T2 sequence (P21452 whole entry): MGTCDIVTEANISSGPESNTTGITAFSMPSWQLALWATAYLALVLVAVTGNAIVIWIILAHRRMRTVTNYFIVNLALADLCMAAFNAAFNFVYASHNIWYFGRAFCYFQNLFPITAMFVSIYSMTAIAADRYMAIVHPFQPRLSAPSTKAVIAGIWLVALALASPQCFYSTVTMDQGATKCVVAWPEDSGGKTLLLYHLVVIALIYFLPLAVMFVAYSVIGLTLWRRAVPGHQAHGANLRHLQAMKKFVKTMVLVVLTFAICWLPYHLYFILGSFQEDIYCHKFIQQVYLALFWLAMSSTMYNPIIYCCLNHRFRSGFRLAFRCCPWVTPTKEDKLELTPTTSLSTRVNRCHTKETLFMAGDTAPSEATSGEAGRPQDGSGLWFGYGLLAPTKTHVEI

Rattus norvegicus [8] = experiment: Maximum unbound fraction in rat at 9 mg/kg, po; format: ADME, organism-based; set-up: dose 9 mg/kg, route oral; conditions: in vivo
Plasma = experiment: Maximum unbound fraction in rat plasma at 9 mg/kg, po; format: ADME, organism-based; set-up: dose 9 mg/kg, route oral; conditions: in vivo
[9] = Plasma protein binding in rat; format: ADME, cell-free; conditions: read-out: PPB (converted)
[10] = Ratio of drug level in brain to plasma in rat; format: ADME; conditions: brain and plasma, read-out: BPR
[11] = Oral bioavailability in rat at 9 mg/kg; format: ADME, organism-based; conditions: in vivo
[12] = Tmax in rat plasma at 9 mg/kg, po; format: ADME, organism-based; set-up: dose 9 mg/kg, route oral
[13] = Cmax in rat plasma at 9 mg/kg, po; format: ADME, organism-based; set-up: dose 9 mg/kg, route oral
[14] = Volume of distribution at steady state in rat at 3.3 mg/kg, iv; format: ADME, organism-based; set-up: dose 3.3 mg/kg, route intravenous; conditions: in vivo, read-out: Vdss
[15] = Clearance in rat at 3.3 mg/kg, iv; format: ADME, organism-based; set-up: dose 3.3 mg/kg, route intravenous; conditions: in vivo
Cannabinoid receptor 1 [16] = target: T1, Cannabinoid receptor 1; experiment: Antagonist activity at human CB1 receptor overexpressed in HEK cells assessed as [35S]GTPgamma binding after 1 hr by liquid scintillation counting analysis; format: functional, cell-based, HEK293

Chain of Cannabinoid receptor 2 (P34972 whole entry): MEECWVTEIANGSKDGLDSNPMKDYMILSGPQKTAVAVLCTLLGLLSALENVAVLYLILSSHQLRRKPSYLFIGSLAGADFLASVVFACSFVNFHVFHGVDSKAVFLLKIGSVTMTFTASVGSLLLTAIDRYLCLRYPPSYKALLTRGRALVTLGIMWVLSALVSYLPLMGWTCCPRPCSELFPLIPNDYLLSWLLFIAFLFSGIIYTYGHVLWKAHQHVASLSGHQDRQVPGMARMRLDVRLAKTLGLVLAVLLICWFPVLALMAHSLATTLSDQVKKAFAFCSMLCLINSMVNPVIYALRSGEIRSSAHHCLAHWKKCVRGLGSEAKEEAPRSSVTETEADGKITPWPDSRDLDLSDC
T1 sequence (P21554 whole entry): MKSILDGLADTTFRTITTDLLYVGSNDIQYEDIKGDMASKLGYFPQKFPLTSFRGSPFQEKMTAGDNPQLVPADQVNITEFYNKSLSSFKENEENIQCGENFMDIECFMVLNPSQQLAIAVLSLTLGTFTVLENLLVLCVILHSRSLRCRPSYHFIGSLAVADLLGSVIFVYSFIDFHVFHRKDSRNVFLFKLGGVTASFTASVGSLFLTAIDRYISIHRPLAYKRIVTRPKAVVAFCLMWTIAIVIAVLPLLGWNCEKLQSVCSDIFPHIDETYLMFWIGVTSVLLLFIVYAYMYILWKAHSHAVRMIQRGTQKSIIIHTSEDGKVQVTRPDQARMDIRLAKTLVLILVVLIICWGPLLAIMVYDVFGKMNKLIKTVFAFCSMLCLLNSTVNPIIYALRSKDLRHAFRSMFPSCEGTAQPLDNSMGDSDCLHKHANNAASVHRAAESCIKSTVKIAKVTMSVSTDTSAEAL

Row | CLH (Liver microsome) [µL/min/mg] | Structure (SMILES) | pKi (Cannabinoid receptor 2) | pKi (Cannabinoid receptor 1 [1]) | other results
1 | – | N#Cc1ccc(-c2cc(C(=O)N[C@@H]3CCCC[C@H]3O)cnc2OCC2CC2)cc1 | < 5.00 | 7.63 | –
2 | – | O=C(N[C@@H]1CCCC[C@H]1O)c1cnc(OCC2CC2)c(-c2ccc(Cl)cc2)n1 | 6.10 | 7.59 | –
3 | – | CS(=O)(=O)Nc1ccc(-c2cc(C(=O)N[C@@H]3CCCC[C@H]3O)cnc2OCC2CC2)cc1 | < 5.00 | 5.72 | –
4 | – | O=C(N[C@@H]1CCCC[C@H]1O)c1cnc(OC2CCCC2)c(-c2ccc(Cl)cc2)c1 | < 5.00 | 6.43 | –
5 | – | O=C(N[C@@H]1CCCC[C@H]1O)c1cc(-c2ccc(Cl)cc2)c(OCC2CC2)cn1 | 5.82 | < 5.15 | –
6 | – | O=C(O)c1ccc(-c2cc(C(=O)N[C@@H]3CCCC[C@H]3O)cnc2OCC2CC2)cc1 | < 5.00 | < 5.00 | –
7 | – | NC(=O)c1ccc(-c2cc(C(=O)N[C@@H]3CCCC[C@H]3O)cnc2OCC2CC2)cc1 | < 5.00 | < 5.10 | –
8 | 1503 | O=C(N[C@@H]1CCCC[C@H]1O)c1cnc(CCC2CC2)c(-c2ccc(Cl)cc2)c1 | < 5.00 | 7.78 | –
9 | 20 | O=C(N[C@@H]1CCCC[C@H]1O)c1cnc(OCc2ccccc2)c(-c2ccc(Cl)cc2)c1 | < 5.00 | 7.40 | –
10 | 151 | Cc1cc(COc2ncc(C(=O)N[C@@H]3CCCC[C@H]3O)cc2-c2ccc(Cl)cc2)on1 | < 5.00 | 7.97 | –
11 | – | O=C(N[C@@H]1CCCC[C@H]1O)c1ccc(OCC2CC2)c(-c2ccc(Cl)cc2)n1 | 6.06 | 5.74 | –
12 | 23 | O=C(N[C@@H]1CCCC[C@H]1O)c1cnc(OCC(F)(F)F)c(-c2ccc(Cl)cc2)c1 | < 5.15 | 7.91 | –
13 | 374 | O=C(N[C@@H]1CCCC[C@H]1O)c1cnc(OCc2cccnc2)c(-c2ccc(Cl)cc2)c1 | < 5.00 | 7.63 | –
14 | 44 | O=C(N[C@@H]1CCCC[C@H]1O)c1cnc(OCc2ccccn2)c(-c2ccc(Cl)cc2)c1 | < 5.00 | 6.86 | –
15 | 2.4 | C[C@](O)(CNC(=O)c1cnc(OCC2CC2)c(-c2ccc(Cl)cc2)c1)C1CC1 | < 5.00 | 7.46 | –
16 | 118 | O=C(N[C@@H]1CCCC[C@H]1O)c1cnc(OCc2ccncc2)c(-c2ccc(Cl)cc2)c1 | < 5.00 | 7.23 | –

Row | CLH (Liver microsome) [µL/min/mg] | Structure (SMILES) | pKi (Cannabinoid receptor 2) | pKi (Cannabinoid receptor 1 [1]) | other results
17 | 1730 | CN(CC1CC1)c1ncc(C(=O)N[C@@H]2CCCC[C@H]2O)cc1-c1ccc(Cl)cc1 | < 5.00 | 7.29 | –
18 | – | O=C(N[C@H]1CCCC[C@@H]1O)c1cnc(OCC2CC2)c(-c2ccc(Cl)cc2)c1 | 5.58 | 6.61 | –
19 | – | O=C(N[C@@H]1CCCC[C@H]1O)c1cnc(OCC2CC2)c(-c2ccc(Cl)cc2Cl)c1 | < 5.30 | 6.91 | –
20 | – | O=C(NN1CCCCC1)c1cnc(OCC2CC2)c(-c2ccc(Cl)cc2)c1 | < 5.00 | 6.25 | –
21 | – | CC(C)Oc1ncc(C(=O)N[C@@H]2CCCC[C@H]2O)cc1-c1ccc(Cl)cc1 | < 5.00 | 5.97 | –
22 | – | O=C(N[C@@H]1CCCC[C@H]1O)c1cc(-c2ccc(Cl)cc2)c(OCC2CC2)nn1 | < 5.52 | < 5.30 | –
23 | – | O=C(N[C@@H]1CCCC[C@H]1O)c1cnc(OCC2CC2)c(-c2ccccc2Cl)c1 | < 5.00 | 6.72 | –
24 | – | O=C(N[C@@H]1CCCC[C@H]1O)c1cnc(OCC2CC2)c(-c2ccc(C(F)(F)F)cc2)c1 | < 5.00 | 7.73 | –
25 | – | O=C(N[C@@H]1CCCC[C@H]1O)c1cnc(OCC2CC2)c(-c2ccc(Cl)c(Cl)c2)c1 | 5.90 | 6.52 | –
26 | – | NS(=O)(=O)c1ccc(-c2cc(C(=O)N[C@@H]3CCCC[C@H]3O)cnc2OCC2CC2)cc1 | < 5.00 | < 5.00 | –
27 | – | O=C(N[C@@H]1CCCC[C@H]1O)c1cnc(OCC2CC2)c(-c2cccc(Cl)c2)c1 | < 5.30 | 6.89 | –
28 | 59 | O=C(N[C@@H]1CCCC[C@H]1O)c1cnc(OCC2CC2)c(-c2cc(C(F)(F)F)ccc2Cl)c1 | 5.68 | 7.17 | –
29 | 12 | O=C(N[C@@H]1CCCC[C@H]1O)c1cnc(OCc2ncccn2)c(-c2ccc(Cl)cc2)c1 | < 5.00 | 7.29 | –
30 | 353 | O=C(N[C@@H]1CCCC[C@H]1O)c1cnc(Oc2ccccc2)c(-c2ccc(Cl)cc2)c1 | < 5.00 | 5.78 | –
31 | – | COc1ccc(-c2cc(C(=O)N[C@@H]3CCCC[C@H]3O)cnc2OCC2CC2)cc1 | < 5.00 | 7.18 | –
32 | 367 | O=C(N[C@@H]1CCCC[C@H]1O)c1cnc(OC2CCCC2)c(-c2cc(C(F)(F)F)ccc2Cl)c1 | – | – | pIC50 (Cannabinoid receptor 2): 5.62; pIC50 (Cannabinoid receptor 1 [1]): 6.40

Row | Structure (SMILES) | CLH (Liver microsome) [µL/min/mg] | pKi (Cannabinoid receptor 2) | pKi (Cannabinoid receptor 1 [1]) | other results
33 | O=C(N[C@@H]1CCCC[C@H]1O)c1cnc(OC2CCCCC2)c(-c2ccc(Cl)cc2)c1 | 662 | < 5.00 | 5.52 | –
34 | Cc1c(C(=O)N[C@@H]2CCCC[C@H]2O)cc(-c2cc(C(F)(F)F)ccc2Cl)n1CC1CCCCC1 | 1323 | – | – | pIC50 (Cannabinoid receptor 2): < 5.30; pIC50 (Cannabinoid receptor 1 [1]): 8.02
35 | O=C(N[C@@H]1CCCC[C@H]1O)c1cnc(OCC2CC2)c(-c2ccc(F)cc2)c1 | 37 | < 5.00 | 7.37 | –
36 | COCCOc1ncc(C(=O)N[C@@H]2CCCC[C@H]2O)cc1-c1ccc(Cl)cc1 | 98 | < 5.00 | 8.29 | Activity (Rattus norvegicus [2]): inactive; Activity (Rattus norvegicus [3]): inactive; Activity (Rattus norvegicus [4]): inactive; Kp at 240 h [5]: 0.13; concentration at 240 h [6]: 130 ng/g; Cmax [7]: 1000 ng/mL; pIC50 (Substance-K receptor): 4.34; fCmax (Rattus norvegicus [8]): 156 nM; Cp(f)max (Plasma): 63 ng/mL; fraction unbound [9]: 0.039; Kp [10]: 0.1; bioavailability [11]: 84%; Tmax [12]: 30 min; Cmax [13]: 1620 ng/mL; Vd [14]: 0.7 L/kg; clearance [15]: 18.6 mL/min/kg; pEC50 (Cannabinoid receptor 1 [16]): 7.94
37 | O=C(N[C@@H]1CCCC[C@@H]1O)c1cnc(OCC2CC2)c(-c2ccc(Cl)cc2)c1 | 163 | < 5.30 | 6.73 | –
38 | O=C(N[C@@H]1CCCC[C@H]1O)c1cnc(OC2CCC2)c(-c2ccc(Cl)cc2)c1 | 210 | < 5.00 | 6.68 | –
39 | O=C(N[C@@H]1CCCC[C@H]1O)c1cnc(OCC2CC2)c(-c2ccc(OC(F)(F)F)cc2)c1 | 0 | < 5.00 | 7.63 | –
40 | CCCCOc1ncc(C(=O)N[C@@H]2CCCC[C@H]2O)cc1-c1ccc(Cl)cc1 | 101 | < 5.00 | 7.36 | –
41 | O=C(N[C@H]1CCCC[C@H]1O)c1cnc(OCC2CC2)c(-c2ccc(Cl)cc2)c1 | 111 | < 5.15 | 6.98 | –
